# Screening results: PubChem, The Scripps Research Institute Molecular Screening Center
# M4 PAM – positive allosteric modulators of human muscarinic M4 receptor; P08173; 360,000 compounds, 0.4% hits; CHO-K1 hM4/Gqi5, Fluo-8 calcium fluorescence, ACh EC20; 0% = ACh EC20, 100% = maximal ACh; activation, % at 3 µM;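 active = activation above its plate's cutoff, the mean activation of sample wells plus 3 SD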
# M4 antag – CHRM4 antagonism in calcium assay; P08173; CHO-hM4 cells, ACh EC80, Fluo-8 calcium fluorescence; inhibition, % at 3 µM; 360,000 compounds, 0.73% hits;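 active = inhibition above its plate's cutoff, the mean inhibition of sample wells plus 3 SD, cut at about 27% in these data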
# TAAR1 agonist – agonists of human TAAR1; CHO RD-HGA16 TAAR1, Fluo-8 calcium fluorescence; vehicle wells 0%, saturating PEA agonist 100%; activation, % at 3 µM; 360,000 compounds, 0.99% hits; Q96RJ0; AID 624467;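 active = activation above the mean activation of all test compounds in the run plus 3 SD, cut at about 38% in these data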
# Target sequence (Q96RJ0 whole entry, looked up): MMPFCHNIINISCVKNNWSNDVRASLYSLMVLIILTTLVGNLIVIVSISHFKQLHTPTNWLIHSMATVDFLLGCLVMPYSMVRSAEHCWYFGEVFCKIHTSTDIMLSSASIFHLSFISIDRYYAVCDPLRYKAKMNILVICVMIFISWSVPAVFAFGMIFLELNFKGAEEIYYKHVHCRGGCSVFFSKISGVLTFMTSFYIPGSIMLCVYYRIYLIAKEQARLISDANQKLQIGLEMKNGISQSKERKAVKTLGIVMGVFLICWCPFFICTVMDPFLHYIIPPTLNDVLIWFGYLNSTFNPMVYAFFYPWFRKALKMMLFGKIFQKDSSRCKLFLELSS
#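 System: CHO-derived RD-HGA16 cells with stable Gα16 and human TAAR1 / Times: 17-24 h plating, Fluo-8 75 min 37 °C, 30 min RT / Technique: calcium-sensitive Fluo-8 signal, excitation 470-495, emission 515-575 nm / Measure: % activation relative to PEA EC100 response / Benchmarks: DMSO and PEA EC100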
# CHRM4 agonist – agonists of human muscarinic M4 receptor (CHRM4). P08173. CHO-K1 hM4/Gqi5, Fluo-8 calcium fluorescence; vehicle 0%, full acetylcholine response 100%. activation, % at 3 µM. 360,000 compounds, 0.14% hits;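 active = activation above the run mean over all test wells plus 3 SD, cut at about 32% in these data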;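 also: peak over basal fluorescence ratio per well then scaled between controls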
# TAAR1 antag – antagonists of human TAAR1; CHO RD-HGA16 TAAR1, Fluo-8 calcium fluorescence, antagonist; inhibition, % at 3 µM; AID 624466; 360,000 compounds, 1.5% hits; Q96RJ0;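 active = inhibition above a per-plate cutoff, the mean inhibition of test compounds on that plate plus 3 SD, cut at about 49% in these data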
#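 Test system: CHO RD-HGA16 cells bearing hTAAR1 | Reagent: β-PEA, EC80 | Compound dosing: 3 µM, single point | Schedule: Dye loading 75 min at 37 °C, then 30 min room temperature | Signal: Calcium fluorescence with Fluo-8 | Evaluation: Percent inhibition of PEA-evoked calcium signal, max/basal emission ratio | Control set: DMSO-only wells and EC80 β-PEA-stimulated wells | Repeats: Singlicate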
# TAAR1 nonsel count – nonselective antagonist in TAAR1 antagonist counter-screen. shares compounds with TAAR1 antag. counterscreen cell line, calcium fluorescence, antagonist mode. inhibition, % at 3 µM. 2,400 compounds, 77% hits; in the data active = inhibition above about 22%;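 also: CHO-Ga16 host cells stimulated with ATP at an EC80 level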
# TAAR1 ant conf – confirmation of human TAAR1 antagonists. TAAR1-expressing cells, fluorescence antagonist read-out. shares compounds with TAAR1 antag. 2,400 compounds, 40% hits. inhibition, % at 3 µM; in the data active = inhibition above about 49%;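 also: CHO-Ga16 host cells challenged with agonist PEA near its EC80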
# Ga16 nonsel ag – nonselective Ga16 agonist in TAAR1 antagonist counter-screen. shares compounds with TAAR1 antag. Ga16-expressing cells, calcium fluorescence, agonist counterscreen. activation, % at 3 µM. 2,400 compounds, 18% hits. AID 651953; in the data active = activation above about 12%
# TAAR1 ag counter – activates human TAAR1 in antagonist counter-screen. hTAAR1 cell line, fluorescence activation, agonist mode. shares compounds with TAAR1 antag. activation, % at 3 µM. 2,400 compounds, 2% hits; in the data active = activation above about 37%;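 also: CHO cells stably expressing TAAR1 with calcium dye readout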
# A number is an active result; i = inactive; nt = no result shown. In the library only some 3% were active in any assay of this set; here they are far more common.
SMILES,M4 PAM,M4 antag,TAAR1 agonist,CHRM4 agonist,TAAR1 antag,TAAR1 nonsel count,TAAR1 ant conf,Ga16 nonsel ag,TAAR1 ag counter
CC(=O)Nc1cc(-c2ccc(CO)cc2)cn2c(-c3cccc(C(F)(F)F)c3)cnc12,i,i,i,i,70,36,51,i,i
COc1cccc(Nc2nc(-c3sc(NC(=O)c4ccco4)nc3C)cs2)c1,i,i,i,i,52.4,21.6,i,i,i
Cc1ccc(/C=N/NC(=O)c2ccccc2OCc2cccc(Br)c2)o1,i,i,i,i,58.5,i,57.8,i,i
CCCOc1ccccc1OCC(=O)Nc1ccc(S(=O)(=O)N2CCCCC2)cc1,i,i,i,i,i,nt,nt,nt,nt
COC(=O)C1=CN(c2ccc(N3CCOCC3)cc2)C(N)=C(C#N)C1c1ccc(-c2ccccc2)cc1 (stereo unspecified),i,i,i,i,i,nt,nt,nt,nt
CCn1c(SCC(=O)N(C)c2c(N)n(Cc3ccccc3)c(=O)[nH]c2=O)nnc1-c1cccs1,i,i,i,i,i,nt,nt,nt,nt
CC(=O)c1cc(Cl)ccc1OCc1cccc(S(=O)(=O)N2CCOCC2)c1,i,i,i,i,91,35,55,13,i
COc1ccc(C)cc1NC(=O)Cc1csc(NC(=O)Nc2ccccc2OC)n1,i,i,i,i,73,27,i,i,i
O=C(Nc1ccccc1N1CCOCC1)c1cc(-c2ccco2)nc2ccccc12,i,35,i,i,62,29,49,i,i
Cc1c(-n2c(O)c(C3=c4ccccc4=NC3=O)sc2=O)c(=O)n(-c2ccccc2)n1C,i,i,i,i,i,nt,nt,nt,nt
CCC(C)c1ccc(NC(=O)COc2c(F)c(F)c(C(F)(F)F)c(F)c2F)cc1 (stereo unspecified),i,i,i,i,51,i,i,i,i
NCc1ccc(OCCCN2CCC(C(O)(C3=CCCC3)c3ccccc3)CC2)cc1 (stereo unspecified),nt,nt,i,nt,i,nt,nt,nt,nt
CN(Cc1ccco1)C(=O)[C@@H](Cc1ccccc1)NC(=O)[C@H]1O[C@@H](n2ccc(=O)[nH]c2=O)[C@H](O)[C@@H]1O,nt,nt,i,nt,i,nt,nt,nt,nt
COc1ccc(-c2[nH]ncc2CN2CCCN(c3ccccc3)CC2)c(F)c1,i,i,i,i,i,nt,nt,nt,nt
O=C(Nc1ccc2c(c1)CCCN2C(=O)c1ccco1)c1cc([N+](=O)[O-])ccc1Cl,i,i,i,i,61,26,i,i,i
COC(=O)c1cc2c(c3c4ccccc4n(S(=O)(=O)c4ccc(C)cc4)c13)C(=O)N(C)C2,nt,nt,i,nt,i,nt,nt,nt,nt
Nn1cnc2c(ncn2C2OC(CO)C(O)C2O)c1=O (stereo unspecified),i,i,i,i,i,nt,nt,nt,nt
C[C@H](NC(=O)c1nc[nH]c1C(=O)NCC(=O)OCc1ccccc1)c1ccccc1,i,28,i,i,64,32,50,i,i
CCOC1=C2CN(S(=O)(=O)c3ccc(C)cc3)C(c3ccc(C)cc3)CC2N(S(=O)(=O)c2ccc(C)cc2)C(c2ccccc2)C1 (stereo unspecified),i,i,i,i,i,nt,nt,nt,nt
Fc1ccc(C(CCCn2nnc(-c3cccnc3)n2)c2ccc(F)cc2)cc1,i,28.7,i,i,90.0,39.0,57.5,i,i
CCOC(=O)c1cc(-c2ccccc2)nc2c1c(C)nn2-c1ccccn1,i,i,i,i,53.2,21.6,i,i,i
CC(C)c1ccc(-c2nn(-c3ccccc3)cc2C(=O)NCC2CCCO2)cc1 (stereo unspecified),i,i,i,i,88,i,i,i,i
COc1cc(/C=N/n2cnnc2)ccc1OC(=O)c1ccncc1,i,i,i,i,106.7,i,i,i,i
Cc1cccc(CN2CCN(C3CN(Cc4cn(Cc5ccccc5C(F)(F)F)nn4)S(=O)(=O)C3)CC2)c1 (stereo unspecified),i,i,i,i,i,nt,nt,nt,nt
CC(=O)c1cccc(NC(=O)c2cccc(S(=O)(=O)N3CCOCC3)c2)c1,i,i,i,i,i,nt,nt,nt,nt
SMILES,M4 PAM,M4 antag,TAAR1 agonist,CHRM4 agonist,TAAR1 antag,TAAR1 nonsel count,TAAR1 ant conf,Ga16 nonsel ag,TAAR1 ag counter
Cc1ccc(S(=O)(=O)NCC2CCN(C(=O)C(=O)c3cc4ccccc4o3)CC2)cc1,nt,nt,i,nt,i,nt,nt,nt,nt
Cc1cccc(NS(=O)(=O)c2ccc(C(=O)N3CCN(c4ccccc4O)CC3)cc2)c1C,i,i,i,i,83,38,i,13,i
C[C@H](CO)N1C[C@H](C)[C@@H](CN(C)C(=O)Nc2ccc3c(c2)OCO3)Oc2c(NC(=O)Nc3ccc4c(c3)OCO4)cccc2C1=O,i,26.9,i,i,69.4,31.4,53.1,i,i
CCC(C)Oc1ccc(C(=O)Nc2ccc(CN3CCOCC3)cc2)cc1 (stereo unspecified),i,i,i,i,i,nt,nt,nt,nt
Cc1cc(F)ccc1C(O)c1ncc(-c2ccccc2F)[nH]1 (stereo unspecified),i,i,i,i,i,nt,nt,nt,nt
CCCNC(=O)c1ccccc1NC(=O)c1ccc2c(c1)NC(=O)C(C)S2 (stereo unspecified),i,i,i,i,59.0,27.4,49.3,i,i
COc1ccc(-c2noc(CCC(=O)N3CCN(c4ccccc4C(F)(F)F)CC3)n2)cc1,i,i,i,i,65,28,i,i,i
COc1ccc(CNC(=O)C[C@H]2C[C@H](C(=O)N3CCOCC3)[C@@]3(CCC4CCCC4)c4[nH]c5cc(CCC(=O)N(C)C)ccc5c4CCN3C2=O)cc1OC,i,i,i,i,i,nt,nt,nt,nt
COc1cc(N2C(=O)C=CC2=O)ccc1N1C(=O)C=CC1=O,i,i,i,i,i,nt,nt,nt,nt
O=C(NC(Cc1c[nH]c2ccccc12)C(=O)O)OCC1c2ccccc2-c2ccccc21 (stereo unspecified),i,i,i,i,i,nt,nt,nt,nt
Cc1cc(N2CCN(CC(C)(C)O)C[C@@H]2C)ccc1N1CCN(CC(C)(C)O)[C@@H](C)C1,nt,nt,i,nt,i,nt,nt,nt,nt
CNC(=O)c1ccsc1NC(=O)c1sc2ccccc2c1Cl,i,i,i,i,71.3,35.4,50.2,i,i
COc1ccc(CNC(=O)CN(Cc2ccc(C)cc2)S(=O)(=O)c2ccc(Cl)cc2)cc1,i,i,i,i,59.2,38.2,i,i,i
COC(=O)[C@]12C[C@H](CC(=O)NCc3ccc(OC)c(OC)c3)C(=O)N(Cc3ccc4c(c3)OCO4)C1=C[C@H](COCc1ccccc1)O[C@@H]2C,nt,nt,i,nt,i,nt,nt,nt,nt
